Source: PubChem (several laboratories)
Hits are enriched below; roughly 3.7% of the tested compounds scored in any of these assays.
NPY1 pot ag: potentiates or activates human NPY-Y1 receptor | P25929 | 0.37% of 220,000 active | activation, % at 3.6 µM | NPY-Y1 expressing cells, potentiator/agonist activation | AID 1304; in the data active = activation above about 33%, passing the limit was not always enough;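 also: cells stimulated with NPY at EC10 then isoproterenol at EC100; 0% = low agonist plus stimulus and 100% = saturating agonist plus stimulus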
NPY-Y1 antag: blocks the human neuropeptide Y Y1 receptor; HEK293-CNG Y1 cells, membrane potential fluorescence; NPY at EC95, then isoproterenol; 1% of 200,000 active; P25929; AID 1040; inhibition, % at 3.6 µM;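 active = inhibition above the campaign mean inhibition of all tested compounds plus 3 SD, cut at about 20% in these data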;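 also: 0% = DMSO wells given NPY plus isoproterenol and 100% = isoproterenol alone without NPY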
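Material: HEK293 Y1/CNG channel cell line; also added: NPY (25 nM), isoproterenol (1 µM), Ro 20-1724 (25 µM); doses: one concentration, 3.6 µM, in 0.4% DMSO; schedule: compound incubation 1 h at room temperature, readout 45 min post-stimulation; technique: membrane potential fluorescence; measure: fluorescence ratio normalized to % inhibition between controls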
Furin inh: human furin inhibition | purified furin, fluorogenic substrate cleavage | inhibition, % at 20 µM or 30 µM | 0.061% of 220,000 active | AID 463115; in the data active = inhibition above about 25%
KCC2 mod: modulates chloride dependent transport by human KCC2 | Q9H2X9 | KCC2 cells, thallium flux FluoZin-2 fluorescence | B-score of Tl+ flux slope (higher = more flux/activation; lower = inhibition) at 10 µM | 2.2% of 190,000 active;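 active = thallium flux slope and its plate-corrected score both differing from the plate sample mean at a set confidence after two filtering rounds, in either direction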;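 also: slope of fluorescence scaled to starting intensity during 10 to 20 s after thallium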
Target sequence (Q9H2X9 whole entry, looked up): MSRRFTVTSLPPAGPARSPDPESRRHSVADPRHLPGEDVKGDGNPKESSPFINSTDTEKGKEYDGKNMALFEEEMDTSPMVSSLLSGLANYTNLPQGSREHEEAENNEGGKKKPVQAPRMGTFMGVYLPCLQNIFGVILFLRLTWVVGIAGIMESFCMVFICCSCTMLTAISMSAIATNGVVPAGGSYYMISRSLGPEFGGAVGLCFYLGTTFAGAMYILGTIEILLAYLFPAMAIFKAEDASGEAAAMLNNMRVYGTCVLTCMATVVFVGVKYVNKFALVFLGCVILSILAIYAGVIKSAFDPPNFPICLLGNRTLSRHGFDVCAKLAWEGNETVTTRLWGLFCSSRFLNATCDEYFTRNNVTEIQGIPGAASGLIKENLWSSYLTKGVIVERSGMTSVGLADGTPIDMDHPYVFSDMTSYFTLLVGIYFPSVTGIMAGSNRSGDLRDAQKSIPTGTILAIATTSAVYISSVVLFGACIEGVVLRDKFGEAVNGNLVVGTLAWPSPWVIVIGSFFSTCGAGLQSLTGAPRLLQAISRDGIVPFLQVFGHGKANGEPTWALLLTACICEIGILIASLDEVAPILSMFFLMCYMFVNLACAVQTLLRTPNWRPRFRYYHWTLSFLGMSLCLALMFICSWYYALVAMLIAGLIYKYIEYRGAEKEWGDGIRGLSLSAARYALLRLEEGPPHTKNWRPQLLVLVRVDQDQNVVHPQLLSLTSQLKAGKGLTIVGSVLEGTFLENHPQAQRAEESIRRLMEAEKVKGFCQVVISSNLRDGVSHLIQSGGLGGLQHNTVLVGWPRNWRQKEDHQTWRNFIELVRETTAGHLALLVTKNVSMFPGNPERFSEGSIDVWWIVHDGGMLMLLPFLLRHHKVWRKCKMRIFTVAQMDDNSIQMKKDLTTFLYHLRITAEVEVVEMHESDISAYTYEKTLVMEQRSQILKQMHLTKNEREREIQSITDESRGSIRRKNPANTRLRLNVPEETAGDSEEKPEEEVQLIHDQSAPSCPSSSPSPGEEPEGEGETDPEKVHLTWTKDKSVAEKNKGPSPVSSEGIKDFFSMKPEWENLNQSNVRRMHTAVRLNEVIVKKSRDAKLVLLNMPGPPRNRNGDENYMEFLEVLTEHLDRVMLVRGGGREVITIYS
NPY-Y2 antag: NPY-Y2 (human) receptor antagonism | AID 793 | P49146 | NPY-Y2 expressing cells, antagonist mode | inhibition, % at 2.7 µM | 0.99% of 140,000 active; in the data active = inhibition above about 17%;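 also: 0% = vehicle with agonist challenge and 100% = reference antagonist with challenge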
NPY-Y2 PAM-ag: potentiators or agonists of human neuropeptide Y receptor Y2 | cells expressing NPY-Y2, potentiator/agonist read-out | AID 1359 | 0.45% of 220,000 active | P49146 | activation, % at 3.6 µM; in the data active = activation above about 27%;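 also: cells stimulated with NPY near EC25 plus isoproterenol at EC100; 0% = vehicle plus submaximal agonist and 100% = vehicle plus saturating agonist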
NPY-Y2 pot conf: human NPY-Y2 potentiation or agonism, confirmation. shares compounds with NPY-Y2 PAM-ag. cell-based NPY-Y2 potentiator/agonist assay. activation, % at 3.6 µM. 20% of 450 active. AID 1539; in the data active = activation above about 33%
NPY-Y1 counter: counter-screen for NPY-Y2 potentiators or agonists: NPY-Y1 potentiators or agonists; shares compounds with NPY-Y2 PAM-ag; activation, % at 3.6 µM; Y1 HEK293-CNG cells, membrane potential fluorescence; 20% of 450 active; AID 1651; in the data active = activation above about 45%;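 also: cells stimulated with submaximal NPY then isoproterenol with phosphodiesterase inhibitor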
NPY-Y1 ag 2: human NPY-Y1 agonism as NPY-Y2 potentiator counter-screen; shares compounds with NPY-Y2 PAM-ag; HEK293 Y1-CNGC, membrane potential fluorescence; activation, % at 3.6 µM; 37% of 450 active;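 active = activation above the mean of DMSO-only control wells plus 3 SD, cut at about 18% in these data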;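 also: cells stimulated with 1 µM isoproterenol plus the PDE inhibitor Ro 20-1724; 0% = isoproterenol with DMSO and no NPY and 100% = 40 nM NPY; Y1 agonists lower the membrane potential dye signal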
CNGC inh: blocks CNG channel activity, counter-screen for NPY-Y2 potentiators; shares compounds with NPY-Y2 PAM-ag; HEK293-CNG parental, isoproterenol cAMP, membrane potential fluorescence; inhibition, % at 3.6 µM; 32% of 450 active;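 active = inhibition above the control-well mean plus 3 SD of those wells, cut at about 22% in these data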;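 also: 0% = DMSO with isoproterenol and 100% = DMSO without isoproterenol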
Y2 agonist ctr: NPY-Y2 agonism, counter-screen for Y2 potentiators | shares compounds with NPY-Y2 PAM-ag | HEK293 Y2/CNGC cells, membrane potential fluorescence, agonist mode | activation, % at 3.6 µM | 56% of 450 active | AID 1710;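 active = activation above the mean of solvent-only control wells plus 3 SD, cut at about 10% in these data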;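 also: cells stimulated by isoproterenol with no NPY added so direct agonism is tested; 0% = DMSO with isoproterenol alone and 100% = NPY at EC100 plus isoproterenol; agonism lowers probe fluorescence through less cAMP and CNG channel opening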
Numbers without * were called inactive; nt = no result shown.

SMILES	NPY1 pot ag	NPY-Y1 antag	Furin inh	KCC2 mod	NPY-Y2 antag	NPY-Y2 PAM-ag	NPY-Y2 pot conf	NPY-Y1 counter	NPY-Y1 ag 2	CNGC inh	Y2 agonist ctr
C#CCSc1nc(N)c2c(n1)OC(N)=C(C#N)C2c1cccnc1 (stereo unspecified)	4	-4	7	-0.6	nt	58*	21	25	16	-4	6
O=C(c1cc(-c2ccccc2)n[nH]1)N1CCc2c([nH]c3ccccc23)C1c1ccccn1 (stereo unspecified)	20	-6	-33	0.097	nt	12	nt	nt	nt	nt	nt
CC(C)CN1CCN(Cc2cccn2-c2ccccn2)CC1CCO (stereo unspecified)	4	10	-36	-0.58	nt	-16	nt	nt	nt	nt	nt
Cc1ccn(CCC(=O)N2CCCC(CCC(=O)N3CCN(c4ccccn4)CC3)C2)n1 (stereo unspecified)	9	1	-26	-0.11	nt	-17	nt	nt	nt	nt	nt
O=C(Nc1ccc(Br)cc1)c1ccc(F)c(S(=O)(=O)NCc2cccs2)c1	-11	-3	-16	-0.17	0	36*	0	-27	-24	-10	-2
COc1cccc(N2CCN(c3ncnc4c3[nH]c3ccc(F)cc34)CC2C)c1 (stereo unspecified)	-25	57*	-37	-1	8	39*	-4	-27	-40	-41	8
Cn1[nH]c(C(F)(F)F)cc1=O	-12	0	-13	0.087	nt	-16	nt	nt	nt	nt	nt
CN(CCC1CCCCO1)C(=O)CCc1nnc(C2CCCCC2)o1 (stereo unspecified)	11	2	-23	0.15	nt	2	nt	nt	nt	nt	nt
O=C(O)c1ccc(-c2nnn(Cc3cccc(C(F)(F)F)c3)n2)cc1	0	nt	-27	-0.59	nt	-16	nt	nt	nt	nt	nt
Cc1[nH]c2ccccc2c1/C=N/NC(=O)c1cccc(S(=O)(=O)Nc2cccc(C(F)(F)F)c2)c1	39	-3	-15	-0.5	nt	42*	41*	60*	46*	35*	40*
CC1CCCN(C(=O)c2ccc3c(c2NCCO)C(=O)c2ccccc2C3=O)C1 (stereo unspecified)	29	-8	-16	-0.85	-9	31*	46*	62*	38*	31*	42*
COc1cc(NC(=O)c2cc3ccccc3cc2O)c(OC)cc1Cl	31	nt	-25	0.94	nt	58*	21	-8	-13	4	12*
C=CCN1C=CC(=O)CC1	nt	nt	-12	0.99	nt	nt	nt	nt	nt	nt	nt
Fc1ccc(-n2c(CN3CCCCC3)n[nH]c2=S)cc1	-9	-3	-12	-0.01	nt	-3	nt	nt	nt	nt	nt
O=C(COc1ccc(Cl)cc1)Nc1ncc([N+](=O)[O-])s1	-1	4	-11	-2.9	nt	40*	4	-6	-11	-4	10*
Cc1ccc(Nc2nc(N/N=C/c3c[nH]c4ccccc34)nc(N3CCOCC3)n2)cc1	31	-6	0	-0.7	-3	27*	41*	59*	33*	42*	44*
CCOC(=O)c1cc(-c2ccc(C#N)cc2)nc2c1c(C)nn2CCC#N	-21	2	-23	0.36	3	4	nt	nt	nt	nt	nt
COc1c(C)cccc1C(=O)Nc1cc(-c2nn3c(C)nnc3s2)ccc1C	-4	-5	-10	0.13	3	3	nt	nt	nt	nt	nt
Cc1sc2nc(COC(=O)CNC(=O)c3ccc(C(C)(C)C)cc3)[nH]c(=O)c2c1C	-31	9	-24	-0.67	6	-4	nt	nt	nt	nt	nt
Fc1ccc(Nc2c(-c3ccco3)nc3ccccn23)cc1	-1	7	-9	-0.26	6	32*	30	31	18*	17	22*
Cc1cccc(C)c1Nc1c(-c2ccc(N3CCOCC3)cc2)nc2ncccn12	36	-4	-6	0.79	-5	43*	91*	111*	96*	83*	97*
CCOc1cc(C(=S)N2CCOCC2)ccc1OS(=O)(=O)c1ccc(NC(C)=O)cc1	8	6	-21	nt	10	33*	5	-16	-10	-2	-6
Cc1ccc(C)c(S(=O)(=O)N=Nc2c(O)[nH]c3ccccc23)c1	2	-2	-11	0.76	nt	9	nt	nt	nt	nt	nt
C=CCn1c(=O)c(C(=O)Nc2ccccc2O)c(O)c2ccccc21	16	4	-5	nt	4	53*	1	-9	-1	2	6
CCOc1ccccc1NS(=O)(=O)c1cn(C)c(=O)n(C)c1=O	7	nt	-14	-1.2	nt	-3	nt	nt	nt	nt	nt
SMILES	NPY1 pot ag	NPY-Y1 antag	Furin inh	KCC2 mod	NPY-Y2 antag	NPY-Y2 PAM-ag	NPY-Y2 pot conf	NPY-Y1 counter	NPY-Y1 ag 2	CNGC inh	Y2 agonist ctr
COc1ccccc1-c1nnc(SC(C)C(=O)O)n1-c1ccccc1 (stereo unspecified)	-2	4	-19	nt	nt	0	nt	nt	nt	nt	nt
Cc1cccc2c1CC(C)(C)N=C2C1=C(O)CC(C)(C)CC1=O	17	-1	-10	0.055	1	76*	-5	-3	-11	-2	-14
COC(=O)c1ccccc1NC(=O)CSc1nnc(-c2cccnc2)n1N	0	-2	-17	0.006	nt	4	nt	nt	nt	nt	nt
COc1ccc(C(=O)/C=C/C(=O)N(Cc2ccc3c(c2)OCO3)C(C(=O)NC2CCCCC2)c2ccncc2)c(O)c1 (stereo unspecified)	-40	5	-17	-0.48	5	-5	nt	nt	nt	nt	nt
CCN(CC)C(=O)Cn1cc(S(=O)(=O)CC(=O)NC2CCCCC2)c2ccccc21	5	4	-18	-0.32	nt	3	nt	nt	nt	nt	nt
O=[N+]([O-])c1cc(Cl)cc(/C=N/Nc2nc3ccccc3s2)c1O	24	-2	-25	nt	nt	28*	60*	68*	69*	63*	66*
O=C(CNCCC1=CCCCC1)Nc1ccc(N2CCCCCC2)cc1	38	-3	-4	0.48	1	45*	39*	45*	37*	38*	46*
O=C(Nc1nc2ccccc2n1CCN1CCCCC1)c1ccco1	8	4	2	0.59	7	-8	nt	nt	nt	nt	nt
CC(C)OCCCNC(=O)c1ccc(Br)cc1	2	6	-12	0.64	0	15	nt	nt	nt	nt	nt
CCn1c2ccccc2c2cc(NC(=O)CSc3nnc(-c4ccccc4OC)n3N)ccc21	15	-10	-13	-0.42	-5	43*	11	15	19*	17	16*
Oc1ccc(Cl)cc1-c1cc(-c2ccco2)[nH]n1	41	-7	-16	-0.55	-6	29*	26	38	33*	24*	31*
